Assay results: ChEMBL document CHEMBL1138081, “New furan side tetracyclic allopsoralen derivatives: synthesis and photobiological evaluation” (J Med Chem, 2006); call rule not given here

Key:
HL-60 [1] = experiment: Antiproliferative activity against HL60 cells in dark; format: functional, cell-based; conditions: Homo sapiens
Method in brief: (§1)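 HL-60 cells (10^5 per well) were grown in RPMI 1640 with 15% heat-inactivated FCS and antibiotics at 37 °C in 5% CO2. After 24 h, compound was added in complete medium. For the irradiated arm, cells were kept 1 h in the dark, then given 0.789 J cm-2 UVA (365 nm lamps). Cells were incubated a further 24 h and viability read by trypan blue. IC50 is the concentration giving 50% fewer cells than control.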

HeLa [2] = experiment: Antiproliferative activity against HeLa cells in dark; format: functional, cell-based; conditions: Homo sapiens
Method in brief: (§2)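 HeLa cells (10^5 per well) were grown in F-12 with 10% heat-inactivated FCS at 37 °C in 5% CO2. After 24 h, medium was swapped for phenol-red-free DMEM with compound. For UVA, cells were irradiated after 1 h at 0.789 J cm-2 (365 nm), then the drug medium was replaced with complete F-12 for 24 h. In the dark arm, cells stayed 24 h with compound in complete F-12. IC50 is the concentration giving 50% fewer cells than control.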

HeLa [3] = experiment: Antiproliferative activity against HeLa cells in presence of 0.789 J/cm2 UVA light; format: functional, cell-based; conditions: Homo sapiens, light or radiation study; method in brief: as §2
HL-60 [4] = experiment: Antiproliferative activity against HL60 cells in presence of 0.789 J/cm2 UVA light; format: functional, cell-based; conditions: Homo sapiens, HL-60, light or radiation study; method in brief: as §1
Cavia porcellus [5] = organism: Cavia porcellus; experiment: Phototoxicity in albino Dunkin-Hartley guinea pig skin assessed as formation of erythema at 0.14 umol/cm2; format: organism-based, Zone of skin; conditions: in vivo, topical_or_ocular
Method in brief: (§3)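 Depilated albino outbred Dunkin-Hartley guinea pigs received the compound as an ethanol solution applied topically to the skin. Animals were kept 45 min in the dark, then the treated skin was irradiated with 20 kJ m-2 UVA. Erythema was scored after 48 h.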

Cavia porcellus [6] = experiment: Phototoxicity in albino Dunkin-Hartley guinea pig skin assessed as formation of erythema with edema at 0.046 umol/cm2; format: organism-based, Zone of skin; conditions: in vivo, topical_or_ocular; method in brief: as §3
Cavia porcellus [7] = organism: Cavia porcellus; experiment: Phototoxicity in albino Dunkin-Hartley guinea pig skin assessed as formation of erythema at […]; format: organism-based, Zone of skin; conditions: in vivo, topical_or_ocular; method in brief: as §3
[8] = molecular target: DNA topoisomerase II (Homo sapiens) (UniProt P11388+Q02880); experiment: Inhibition of topoisomerase 2 by ATP-dependent decatenation of kinetoplast DNA; format: protein assay
Method in brief: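 Human topoisomerase II (1 U) was incubated with 0.15 µg kinetoplast DNA and compound (1, 2, 4, 8 µM) in 20 µL for 1 h at 37 °C. The reaction was stopped with stop buffer plus proteinase K 50 µg/mL for 30 min at 37 °C. Decatenation was read on a 1% agarose gel with ethidium bromide 0.5 µg/mL in TAE, pH 8.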

IC50 (HL-60 [1])	IC50 (HeLa [2])	IC50 (HeLa [3])	IC50 (HL-60 [4])	inhibition [8]	SMILES	Activity (Cavia porcellus [5])	Activity (Cavia porcellus [6])	Activity (Cavia porcellus [7])
7.9 µM	> 20 µM	0.4 µM	0.61 µM	–	Cc1cc(=O)oc2cc(OCCCN(C)C)c3c4c(oc3c12)CCCC4	Not Active	–	–
0.48 µM	3.5 µM	0.0043 µM	0.0105 µM	Dose-dependent effect	Cc1cc(=O)oc2cc(OCCCN(C)C)c3c4ccccc4oc3c12	–	Active	Not Active
> 20 µM	> 20 µM	> 20 µM	> 20 µM	–	COc1cc2oc(=O)cc(C)c2c2oc3ccccc3c12	Not Active	–	–
> 20 µM	> 20 µM	–	–	–	COc1c2occc2cc2ccc(=O)oc12 [METHOXSALEN]	–	Active	–
> 20 µM	> 20 µM	> 20 µM	> 20 µM	–	COc1cc2oc(=O)cc(C)c2c2oc3c(c12)CCCC3	Not Active	–	–
> 20 µM	> 20 µM	> 20 µM	> 20 µM	–	Cc1cc(=O)oc2cc(O)c3c4ccccc4oc3c12	Not Active	–	–
> 20 µM	> 20 µM	> 20 µM	> 20 µM	–	Cc1cc(=O)oc2cc(O)c3c4c(oc3c12)CCCC4	Not Active	–	–
